Key:
[1] = system: Human immunodeficiency virus 1; test: Antiviral activity against wild type HIV1 NL4-3 infected in human MT4 cells assessed as reduction of viral p24 level cells […] relative to wild type HIV1 NL4-3 after 4 days by ELISA; type: functional, organism-based; conditions: Human immunodeficiency virus 1, NL4-3, MT4, 96 h
[2] = system: Human immunodeficiency virus 1; test: Antiviral activity against bevirimat-resistant HIV1 NL4-3 harboring QVT motif of Gag SP1 V370A mutant infected in human MT4 cells assessed as reduction of viral p24 level cells […] relative to wild type HIV1 NL4-3 after 4 days by ELISA; type: functional, organism-based; conditions: Human immunodeficiency virus 1, NL4-3, MT4, 96 h
[3] = system: Human immunodeficiency virus 1; test: Antiviral activity against HIV1 NL4-3 infected in human TZM-bl cells assessed as reduction in luciferase gene expression by luminescence assay; type: functional, organism-based; conditions: Human immunodeficiency virus 1, NL4-3, TZM-bl
Procedure, shortened: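 Single-cycle HIV-1 NL4-3 infection of TZM-bl cells; HIV-1 tat-driven luciferase expression after viral entry read as the measure of inhibition. […] control is NL4-3 infection without compound. Values are the mean of two or more independent experiments with standard deviation.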

[4] = system: Human immunodeficiency virus 1; test: Ratio of EC50 for bevirimat-resistant HIV1 NL4-3 harboring QVT motif of Gag SP1 V370A mutant to EC50 for wild type HIV1 NL4-3; type: functional
Procedure, shortened: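 Multi-cycle viral replication assay in MT4 cells infected with wild-type HIV-1 NL4-3 or the V370A Gag variant. EC50 was determined against each virus, and the fold ratio was taken as mutant EC50 over wild-type EC50.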

[5] = system: Liver microsomes; test: Half life in human liver microsomes at 1 uM
[6] = system: Human immunodeficiency virus 1; test: Antiviral activity against HIV1 NL4-3 harboring QVT motif of Gag SP1 V370A mutant infected in human TZM-bl cells by fluorescence assay relative to wild type HIV1 NL4-3; type: functional
Procedure, shortened: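 Single-round infection of TZM-bl cells with HIV-1 NL4-3 or the NL4-3 V370A mutant. Tat-driven luciferase expression after viral entry was the read-out. Inhibition was taken as the reduction in luciferase signal relative to infected controls without compound, expressed as relative fluorescence units.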

[7] = Cytotoxicity against human MT4 assessed as cell viability after 2 days; type: cell-based; conditions: MT4 cells, read-out: TD50
[8] = system: Liver microsomes; conditions: human, 1 µM
[9] = Cytotoxicity against human TZM-bl assessed as cell viability at 4 uM after 2 days; type: cell-based; conditions: 48 h
Procedure, shortened: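 Toxicity to TZM-bl cells was checked within the single-cycle infection assay at 4 μM.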

[10] = system: Human immunodeficiency virus 1; test: Antiviral activity against bevirimat-resistant HIV1 NL4-3 harboring QVT motif of Gag SP1 deltaT371 mutant infected in human MT4 cells assessed as reduction of viral p24 level cells […] relative to wild type HIV1 NL4-3 after 4 days by ELISA; type: functional, organism-based; conditions: Human immunodeficiency virus 1, NL4-3, MT4, 96 h
Procedure, shortened: (§1)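 Multi-cycle viral replication assay in MT4 cells, run in parallel against wild-type NL4-3 and NL4-3 variants carrying V370A, ΔV370 or ΔT371 in Gag.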

[11] = system: Human immunodeficiency virus 1; test: Antiviral activity against bevirimat-resistant HIV1 NL4-3 harboring QVT motif of Gag SP1 deltaV370 mutant infected in human MT4 cells assessed as reduction of viral p24 level cells […] relative to wild type HIV1 NL4-3 after 4 days by ELISA; type: functional, organism-based; conditions: Human immunodeficiency virus 1, NL4-3, MT4, 96 h; procedure, shortened: as §1

| SMILES | EC50 [1] [nM] | EC50 [2] [nM] | EC50 [3] [nM] | Ratio EC50 [4] | t1/2 [5] [min] | fold change (FC) [6] | CC50 at 48 h [7] [nM] | CLH [8] [µL/min/mg] | Activity [9] | EC50 [10] [nM] | EC50 [11] [nM] |
| --- | --- | --- | --- | --- | --- | --- | --- | --- | --- | --- | --- |
| C=C(C)[C@@H]1CC[C@]2(C(=O)NCCCCCCCCC(=O)N[C@@H](CCC(N)=O)C(=O)OC)CC[C@]3(C)[C@H](CC[C@@H]4[C@@]5(C)CC[C@H](O)C(C)(C)[C@@H]5CC[C@]43C)[C@@H]12 | 1720 | 20 | 90 | 5 | 30.13 | 2 | 4800 | 230 | Non-toxic | – | – |
| C=C(C)[C@@H]1CC[C@]2(C(=O)NCCCCCCCCC(=O)N[C@@H](CCC(N)=O)C(=O)OCc3ccccc3)CC[C@]3(C)[C@H](CC[C@@H]4[C@@]5(C)CC[C@H](O)C(C)(C)[C@@H]5CC[C@]43C)[C@@H]12 | 190 | 50 | 120 | 5 | 41.01 | 2 | 15000 | 169 | Non-toxic | 26 | 23 |
| COC(=O)[C@H](CCC(N)=O)NC(=O)CCCCCCCCNC(=O)[C@]12CC[C@@H](C(C)C)[C@@H]1[C@H]1CC[C@@H]3[C@@]4(C)CC[C@H](O)C(C)(C)[C@@H]4CC[C@@]3(C)[C@]1(C)CC2 | 580 | 20 | 50 | 5 | 31.64 | – | 4600 | 219 | Non-toxic | – | – |
| CC(C)[C@@H]1CC[C@]2(C(=O)NCCCCCCCCC(=O)N[C@@H](CCC(N)=O)C(=O)O)CC[C@]3(C)[C@H](CC[C@@H]4[C@@]5(C)CC[C@H](O)C(C)(C)[C@@H]5CC[C@]43C)[C@@H]12 | 830 | 240 | 40 | 5 | 24.75 | – | 18600 | 280 | Non-toxic | – | – |
| C=C(C)[C@@H]1CC[C@]2(C(=O)NCCCCCCCNC(=O)[C@H](CCC(N)=O)NC(=O)OC(C)(C)C)CC[C@]3(C)[C@H](CC[C@@H]4[C@@]5(C)CC[C@H](O)C(C)(C)[C@@H]5CC[C@]43C)[C@@H]12 | 360 | 90 | 40 | 5 | 18.93 | – | 7400 | 366 | Non-toxic | – | – |
| C=C(C)[C@@H]1CC[C@]2(C(=O)NCCCCCCCNC(C)=O)CC[C@]3(C)[C@H](CC[C@@H]4[C@@]5(C)CC[C@H](O)C(C)(C)[C@@H]5CC[C@]43C)[C@@H]12 | 120 | 190 | 80 | – | 25.48 | 2 | 12600 | 272 | Non-toxic | 27 | 6 |
| C=C(C)[C@@H]1CC[C@]2(C(=O)O)CC[C@]3(C)[C@H](CC[C@@H]4[C@@]5(C)CC[C@H](OC(=O)CC(C)(C)C(=O)O)C(C)(C)[C@@H]5CC[C@]43C)[C@@H]12 [BEVIRIMAT] | – | > 4000 | – | – | – | – | > 10000 | – | – | > 4000 | > 4000 |

From ChEMBL document CHEMBL2057155, “Synthesis of betulinic acid derivatives as entry inhibitors against HIV-1 and bevirimat-resistant HIV-1 variants” (Bioorg Med Chem Lett, 2012)
